# Data taken from ChEMBL document CHEMBL1142952, “Design, synthesis, and activity of 2-imidazol-1-ylpyrimidine derived inducible nitric oxide synthase dimerization inhibitors” (J Med Chem, 2007).
# Active and inactive are the calls of the source.
# Experiments:
# [1] = Clearance in dog at 3 mg/kg; assay type: ADME, organism-based, Canis lupus familiaris; design: dose 3 mg/kg; conditions: in vivo
# [2] = Bioavailability in dog at 3 mg/kg, po; assay type: ADME, organism-based, Canis lupus familiaris; conditions: in vivo
# [3] = test system: Rattus norvegicus; assay: Amelioration of adjuvant-induced arthritis in sc dosed Lewis rat; assay type: functional, organism-based
# How it was run: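 Adult male Lewis rats immunized intradermally at the proximal tail with Mycobacterium butyricum in incomplete Freund's adjuvant (10 mg/mL, 0.1 mL). Starting the next day, dosed subcutaneously at 3, 10 or 30 mg/kg or vehicle twice daily (12 h apart); naive group untreated; 10 rats per group. Weighed and clinically scored (0-4 per limb) 3 times weekly; radiological scoring; sacrifice at day 34-35.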
# [4] = biological target: Nitric oxide synthase, inducible (Homo sapiens, UniProt P35228); assay: Inhibition of cytokine-induced iNOS expressed in human A172 cells assessed as inhibition of NO formation; assay type: cell-based, A 172
# Nitric oxide synthase, inducible, sequence (P35228 whole entry): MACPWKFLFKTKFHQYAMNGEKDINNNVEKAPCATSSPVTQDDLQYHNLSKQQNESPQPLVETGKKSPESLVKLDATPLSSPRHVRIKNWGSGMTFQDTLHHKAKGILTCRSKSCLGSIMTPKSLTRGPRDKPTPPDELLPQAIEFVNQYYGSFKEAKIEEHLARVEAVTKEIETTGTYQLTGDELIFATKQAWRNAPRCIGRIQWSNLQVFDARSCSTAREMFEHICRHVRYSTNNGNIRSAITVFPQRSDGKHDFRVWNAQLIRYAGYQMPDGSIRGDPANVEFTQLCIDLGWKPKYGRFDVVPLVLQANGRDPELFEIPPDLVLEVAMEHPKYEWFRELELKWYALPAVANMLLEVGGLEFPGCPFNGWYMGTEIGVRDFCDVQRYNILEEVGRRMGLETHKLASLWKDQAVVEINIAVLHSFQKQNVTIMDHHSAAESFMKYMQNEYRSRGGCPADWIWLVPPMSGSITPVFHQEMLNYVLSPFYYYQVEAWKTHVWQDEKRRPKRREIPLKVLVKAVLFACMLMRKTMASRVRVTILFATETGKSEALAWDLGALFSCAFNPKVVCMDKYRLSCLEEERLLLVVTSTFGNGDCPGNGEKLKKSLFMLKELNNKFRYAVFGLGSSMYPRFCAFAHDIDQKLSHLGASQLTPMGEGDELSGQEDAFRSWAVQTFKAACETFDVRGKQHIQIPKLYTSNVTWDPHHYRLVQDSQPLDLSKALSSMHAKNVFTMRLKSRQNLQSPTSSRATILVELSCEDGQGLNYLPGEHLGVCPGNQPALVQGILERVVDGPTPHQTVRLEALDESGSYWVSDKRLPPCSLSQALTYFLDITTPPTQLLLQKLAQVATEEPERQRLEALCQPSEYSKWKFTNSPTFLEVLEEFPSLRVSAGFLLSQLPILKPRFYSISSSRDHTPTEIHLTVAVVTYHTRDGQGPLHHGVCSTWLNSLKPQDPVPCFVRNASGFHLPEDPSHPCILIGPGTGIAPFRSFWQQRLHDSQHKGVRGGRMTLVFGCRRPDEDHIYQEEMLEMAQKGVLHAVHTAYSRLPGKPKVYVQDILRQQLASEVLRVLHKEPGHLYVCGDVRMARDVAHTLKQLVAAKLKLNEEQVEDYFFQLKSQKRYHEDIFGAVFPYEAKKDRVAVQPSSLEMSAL
# [5] = biological target: Nitric oxide synthase, inducible (Rattus norvegicus) (UniProt Q06518); assay: Activity against rat cerebellum iNOS upto 1 uM
# Nitric oxide synthase, inducible (Rattus norvegicus), sequence (Q06518 whole entry): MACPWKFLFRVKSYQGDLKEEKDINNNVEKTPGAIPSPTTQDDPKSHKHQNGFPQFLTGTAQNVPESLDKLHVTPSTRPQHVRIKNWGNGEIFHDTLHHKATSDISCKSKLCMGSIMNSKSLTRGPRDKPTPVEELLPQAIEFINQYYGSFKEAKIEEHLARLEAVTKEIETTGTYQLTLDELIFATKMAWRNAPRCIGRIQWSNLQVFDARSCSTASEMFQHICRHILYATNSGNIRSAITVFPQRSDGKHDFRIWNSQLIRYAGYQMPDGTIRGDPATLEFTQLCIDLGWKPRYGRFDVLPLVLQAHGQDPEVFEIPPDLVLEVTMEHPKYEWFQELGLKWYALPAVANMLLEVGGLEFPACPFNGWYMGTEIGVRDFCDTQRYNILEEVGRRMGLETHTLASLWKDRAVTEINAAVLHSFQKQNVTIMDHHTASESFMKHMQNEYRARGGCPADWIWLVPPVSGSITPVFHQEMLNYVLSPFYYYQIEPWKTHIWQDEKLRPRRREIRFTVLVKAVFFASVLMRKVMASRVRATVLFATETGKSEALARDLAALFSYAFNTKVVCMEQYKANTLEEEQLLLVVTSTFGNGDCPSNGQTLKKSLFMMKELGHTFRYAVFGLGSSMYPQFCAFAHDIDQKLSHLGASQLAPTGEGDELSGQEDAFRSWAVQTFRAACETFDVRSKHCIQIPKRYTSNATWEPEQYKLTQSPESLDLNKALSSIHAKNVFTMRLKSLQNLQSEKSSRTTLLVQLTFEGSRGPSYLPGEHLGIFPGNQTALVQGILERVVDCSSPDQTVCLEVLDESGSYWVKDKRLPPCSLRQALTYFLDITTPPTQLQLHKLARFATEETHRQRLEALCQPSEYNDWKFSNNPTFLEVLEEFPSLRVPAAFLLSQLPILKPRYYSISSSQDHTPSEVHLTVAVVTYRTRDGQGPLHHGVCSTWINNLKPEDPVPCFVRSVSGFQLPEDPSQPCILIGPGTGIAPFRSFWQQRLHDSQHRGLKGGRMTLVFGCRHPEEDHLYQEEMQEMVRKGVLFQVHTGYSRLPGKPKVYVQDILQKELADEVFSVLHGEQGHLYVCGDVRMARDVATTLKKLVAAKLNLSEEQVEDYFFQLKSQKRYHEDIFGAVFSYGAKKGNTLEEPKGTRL
# [6] = Inhibition of vaccinia virus system-induced human NOS expressed in BSC1 cells; assay type: cell-based; conditions: bsc-1
# [7] = Inhibition of tetracycline system-induced human NOS expressed in SF9 cells
# How it was run: (§1)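 SF9 cells carrying a tetracycline-induced system expressing one NOS isoform (iNOS, ecNOS or bcNOS); cellular NO formation inhibition measured, compounds up to 10 µM.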
# [8] = test system: BSC-1; assay: Selectivity ratio, IC50 for ecNOS/IC50 for iNOS using vaccinia virus-induced system in BSC1 cells; assay type: cell-based; conditions: Homo sapiens
# How it was run: (§2)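 For each compound, the IC50 against bcNOS (b/i) or ecNOS (e/i) is divided by the iNOS IC50 from the same BSC-1 vaccinia system.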
# [9] = test system: BSC-1; assay: Selectivity ratio, IC50 for bcNOS/IC50 for iNOS using vaccinia virus-induced system in BSC1 cells; assay type: cell-based; conditions: Homo sapiens; how it was run: as §2
# [10] = test system: Sf9; assay: Selectivity ratio, IC50 for ecNOS/IC50 for iNOS using tetracycline-induced system in SF9 cells; assay type: cell-based; conditions: Homo sapiens; how it was run: as §1
# [11] = test system: Sf9; assay: Selectivity ratio, IC50 for bcNOS/IC50 for iNOS using tetracycline-induced system in SF9 cells; assay type: cell-based; conditions: Homo sapiens; how it was run: as §1
# [12] = Half life in rat at 10 mg/kg, iv; assay type: ADME, organism-based; design: dose 10 mg/kg, route intravenous; conditions: in vivo
# [13] = Bioavailability in po and iv dosed rat 10 mg/kg, po; assay type: ADME, organism-based; conditions: in vivo
# [14] = Half life in dog at 3 mg/kg, iv; assay type: ADME, organism-based, Canis lupus familiaris; design: dose 3 mg/kg, route intravenous; conditions: in vivo
SMILES,clearance [1],bioavailability [2],Activity [3],IC50 [4],Activity [5],IC50 [6],IC50 [7],Ratio IC50 [8],Ratio IC50 [9],Ratio IC50 [10],Ratio IC50 [11],half-life [12],bioavailability [13],half-life [14]
Cc1cc(N2CCC[C@@H]2C(=O)NCCc2ccc3c(c2)OCO3)nc(-n2ccnc2)n1,4.5 mL/min/kg,71%,inactive,0.29 nM,inactive,20 nM,14 nM,> 5000,62,540,327,0.7 h,21%,2.5 h
CCc1cc(N2CCC[C@@H]2C(=O)NCCc2ccc3c(c2)OCO3)nc(-n2ccnc2)n1,–,–,–,0.52 nM,inactive,25 nM,16 nM,> 3800,67,170,280,–,–,–
Cc1cc(N2CCN(C(=O)C(C)C)C(CC(=O)NCc3ccc4c(c3)OCO4)C2)nc(-n2ccnc2)n1 (configuration not stated),–,–,–,1.9 nM,inactive,80 nM,46 nM,> 300,80,240,120,–,–,–
COC(=O)N1CCN(c2ccnc(-n3ccnc3)n2)C(CC(=O)NCc2ccc3c(c2)OCO3)C1 (configuration not stated),–,–,–,0.38 nM,inactive,24 nM,12 nM,1700,5,82,25,–,–,–
O=C(C[C@H]1CCCN1c1ccnc(-n2ccnc2)n1)NCc1ccc2c(c1)OCO2,–,–,–,0.28 nM,inactive,5.6 nM,5.5 nM,2900,5,47,6,–,–,–
COC(=O)N1CCN(c2ccnc(-n3ccnc3)n2)[C@@H](CC(=O)NCc2ccc3c(c2)OCO3)C1,–,–,–,0.24 nM,inactive,18 nM,10 nM,1100,6,32,16,–,–,–
Cc1cc(N2CCN(C(=O)C(C)C)[C@H](CC(=O)NCc3ccc4c(c3)OCO4)C2)nc(-n2ccnc2)n1,–,–,–,0.75 nM,inactive,350 nM,130 nM,> 400,29,74,80,–,–,–
